Data published in ChEMBL document CHEMBL1152812, “Novel trans-2-aryl-cyclopropylamine analogues as potent and selective dipeptidyl peptidase IV inhibitors” (Bioorg Med Chem, 2009).
The source made the active and inactive calls. No cut-off for these calls is given here.

Tests used:
Dipeptidyl peptidase 8 [1] = target: T1, Dipeptidyl peptidase 8 (Homo sapiens, UniProt Q6V1X1); test: Inhibition of human DPP8
Target sequence in this assay (Q6V1X1 whole entry): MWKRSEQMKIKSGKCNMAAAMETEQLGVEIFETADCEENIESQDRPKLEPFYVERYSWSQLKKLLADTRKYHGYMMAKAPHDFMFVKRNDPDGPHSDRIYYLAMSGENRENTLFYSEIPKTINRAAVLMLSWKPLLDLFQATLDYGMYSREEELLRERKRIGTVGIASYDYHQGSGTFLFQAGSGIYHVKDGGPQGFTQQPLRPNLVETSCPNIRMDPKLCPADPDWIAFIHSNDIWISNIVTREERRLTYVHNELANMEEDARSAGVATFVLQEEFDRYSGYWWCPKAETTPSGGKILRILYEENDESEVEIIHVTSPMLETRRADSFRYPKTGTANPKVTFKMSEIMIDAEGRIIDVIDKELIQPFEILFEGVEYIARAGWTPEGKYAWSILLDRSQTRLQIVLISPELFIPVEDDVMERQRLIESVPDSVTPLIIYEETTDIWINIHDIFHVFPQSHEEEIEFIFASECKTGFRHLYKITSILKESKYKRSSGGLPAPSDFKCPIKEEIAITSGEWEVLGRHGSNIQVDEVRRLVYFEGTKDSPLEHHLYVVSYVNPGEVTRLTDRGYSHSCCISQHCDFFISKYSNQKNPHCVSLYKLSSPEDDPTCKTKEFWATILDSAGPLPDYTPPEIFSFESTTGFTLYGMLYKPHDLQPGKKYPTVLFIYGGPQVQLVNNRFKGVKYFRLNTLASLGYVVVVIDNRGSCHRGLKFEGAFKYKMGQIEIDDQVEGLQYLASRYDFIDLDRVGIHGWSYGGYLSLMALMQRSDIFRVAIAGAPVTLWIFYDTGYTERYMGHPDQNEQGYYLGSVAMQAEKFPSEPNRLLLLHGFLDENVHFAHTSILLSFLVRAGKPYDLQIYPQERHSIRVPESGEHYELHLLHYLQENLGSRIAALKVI

Dipeptidyl peptidase 2 = Dipeptidyl peptidase 2 (Homo sapiens, UniProt Q9UHL4); test: Inhibition of human DPP2
Prolyl endopeptidase FAP = target: T2, Prolyl endopeptidase FAP (Homo sapiens, UniProt Q12884); test: Inhibition of human FAP
T2 sequence (Q12884 whole entry): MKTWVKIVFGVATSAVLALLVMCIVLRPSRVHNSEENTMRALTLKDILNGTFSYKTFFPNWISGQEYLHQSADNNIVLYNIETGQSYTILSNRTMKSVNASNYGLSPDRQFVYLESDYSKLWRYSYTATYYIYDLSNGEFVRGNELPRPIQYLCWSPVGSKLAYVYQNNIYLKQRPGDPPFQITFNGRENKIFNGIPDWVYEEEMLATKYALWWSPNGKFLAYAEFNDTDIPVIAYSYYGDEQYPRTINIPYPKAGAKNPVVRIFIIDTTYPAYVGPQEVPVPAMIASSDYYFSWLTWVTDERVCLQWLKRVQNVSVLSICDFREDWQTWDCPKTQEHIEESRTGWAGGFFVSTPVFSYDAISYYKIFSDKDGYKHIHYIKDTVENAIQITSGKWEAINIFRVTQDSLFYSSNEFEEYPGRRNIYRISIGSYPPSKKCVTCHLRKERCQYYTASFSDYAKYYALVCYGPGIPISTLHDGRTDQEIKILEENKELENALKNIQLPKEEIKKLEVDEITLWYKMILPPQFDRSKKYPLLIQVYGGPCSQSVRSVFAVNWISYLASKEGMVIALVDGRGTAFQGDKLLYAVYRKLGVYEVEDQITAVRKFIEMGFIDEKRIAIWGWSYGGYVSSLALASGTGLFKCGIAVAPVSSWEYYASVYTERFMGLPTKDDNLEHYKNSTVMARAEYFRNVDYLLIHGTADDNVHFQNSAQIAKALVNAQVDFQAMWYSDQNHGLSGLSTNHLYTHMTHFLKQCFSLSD

[2] = Plasma clearance in rat at 5 mg/kg, iv or 10 mg/kg, po; format: ADME, organism-based
Method in brief: (§1)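 Rat pharmacokinetics after dosing at 5 mg/kg iv and 10 mg/kg po. Parameters derived: plasma clearance, oral Cmax, oral half-life, dose-normalised oral AUC and oral bioavailability (F).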

[3] = Cmax in rat at 10 mg/kg, po; format: ADME, organism-based; design: dose 10 mg/kg, route oral; details: in vivo; method in brief: as §1
[4] = Half life in rat at 10 mg/kg, po; format: ADME, organism-based; design: dose 10 mg/kg, route oral; details: in vivo; method in brief: as §1
Rattus norvegicus [5] = test: (§2) Oral bioavailability in rat at 10 mg/kg, po; format: ADME, organism-based; details: in vivo; method in brief: as §1
Dipeptidyl peptidase 8 [6] = target: T1, Dipeptidyl peptidase 8; test: Inhibition of human DPP8 at 20 uM
Target sequence in this assay (Q6V1X1 whole entry, looked up): as the sequence (Q6V1X1 whole entry) above

Rattus norvegicus [7] = test: Inhibition of DPP4 in Wistar rat plasma at 10 mg/kg, po within 30 mins; format: functional; details: 0.5 h
Method in brief: (§3)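 Adult male Wistar rats (n = 4–6/group) given a single oral gavage of 10 mg/kg in 0.5% methyl cellulose. Tail-vein blood (25–50 µl) taken at timed points and plasma kept frozen. Plasma (10 µl) mixed with 150 µM Gly-Pro-AMC in 25 mM Tris-HCl pH 7.4, 140 mM NaCl, 10 mM KCl, 0.1% BSA. Fluorescence read at ex 390/em 460 nm. Activity in U/mL; mean ± SEM.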

Rattus norvegicus [8] = test: Inhibition of DPP4 in Wistar rat plasma at 10 mg/kg, po after 8 hrs; format: functional; method in brief: as §3
[9] = as §2; format: ADME, organism-based; details: in vivo; method in brief: as §1
Rattus norvegicus [10] = test: Inhibition of DPP4 in Wistar rat plasma at 10 mg/kg, po after 24 hrs; format: functional, organism-based; design: dose 10 mg/kg; method in brief: as §3
Mus musculus = test: Reduction in glucose excursion in C57BL/6J lean mouse at 3 mg/kg, po pretreated 30 mins before glucose challenge measured after 120 mins by oral glucose tolerance test relative to control; format: functional, organism-based; design: dose 3 mg/kg
Method in brief: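 Fasted overnight: adult male C57BL/6 mice (20–25 g, 6–8 weeks old, n = 6/group), grouped by tail-vein glucometer reading. Oral gavage of test agent in distilled water at −30 min (1, 3 or 10 mg/kg), then 3 g/kg oral glucose (400 mg/mL) at 0 min.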

[11] = Plasma clearance in rat at 5 mg/kg, iv or 25 mg/kg, po; format: ADME, organism-based
Method in brief: (§4)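 Rat pharmacokinetics after dosing at 5 mg/kg iv and 25 mg/kg po. Parameters derived: plasma clearance, oral Cmax, oral half-life, dose-normalised oral AUC and oral bioavailability (F).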

[12] = Cmax in rat at 25 mg/kg, po; format: ADME, organism-based; design: dose 25 mg/kg, route oral; details: in vivo; method in brief: as §4
[13] = Half life in rat at 25 mg/kg, po; format: ADME, organism-based; design: dose 25 mg/kg, route oral; details: in vivo; method in brief: as §4
[14] = Oral bioavailability in rat at 25 mg/kg, po; format: ADME, organism-based; details: in vivo; method in brief: as §4
hERG (KCNH2) = hERG (KCNH2) (Homo sapiens, UniProt Q12809); test: Inhibition of human ERG at 10 uM
Sequence of hERG (KCNH2) (Q12809 whole entry): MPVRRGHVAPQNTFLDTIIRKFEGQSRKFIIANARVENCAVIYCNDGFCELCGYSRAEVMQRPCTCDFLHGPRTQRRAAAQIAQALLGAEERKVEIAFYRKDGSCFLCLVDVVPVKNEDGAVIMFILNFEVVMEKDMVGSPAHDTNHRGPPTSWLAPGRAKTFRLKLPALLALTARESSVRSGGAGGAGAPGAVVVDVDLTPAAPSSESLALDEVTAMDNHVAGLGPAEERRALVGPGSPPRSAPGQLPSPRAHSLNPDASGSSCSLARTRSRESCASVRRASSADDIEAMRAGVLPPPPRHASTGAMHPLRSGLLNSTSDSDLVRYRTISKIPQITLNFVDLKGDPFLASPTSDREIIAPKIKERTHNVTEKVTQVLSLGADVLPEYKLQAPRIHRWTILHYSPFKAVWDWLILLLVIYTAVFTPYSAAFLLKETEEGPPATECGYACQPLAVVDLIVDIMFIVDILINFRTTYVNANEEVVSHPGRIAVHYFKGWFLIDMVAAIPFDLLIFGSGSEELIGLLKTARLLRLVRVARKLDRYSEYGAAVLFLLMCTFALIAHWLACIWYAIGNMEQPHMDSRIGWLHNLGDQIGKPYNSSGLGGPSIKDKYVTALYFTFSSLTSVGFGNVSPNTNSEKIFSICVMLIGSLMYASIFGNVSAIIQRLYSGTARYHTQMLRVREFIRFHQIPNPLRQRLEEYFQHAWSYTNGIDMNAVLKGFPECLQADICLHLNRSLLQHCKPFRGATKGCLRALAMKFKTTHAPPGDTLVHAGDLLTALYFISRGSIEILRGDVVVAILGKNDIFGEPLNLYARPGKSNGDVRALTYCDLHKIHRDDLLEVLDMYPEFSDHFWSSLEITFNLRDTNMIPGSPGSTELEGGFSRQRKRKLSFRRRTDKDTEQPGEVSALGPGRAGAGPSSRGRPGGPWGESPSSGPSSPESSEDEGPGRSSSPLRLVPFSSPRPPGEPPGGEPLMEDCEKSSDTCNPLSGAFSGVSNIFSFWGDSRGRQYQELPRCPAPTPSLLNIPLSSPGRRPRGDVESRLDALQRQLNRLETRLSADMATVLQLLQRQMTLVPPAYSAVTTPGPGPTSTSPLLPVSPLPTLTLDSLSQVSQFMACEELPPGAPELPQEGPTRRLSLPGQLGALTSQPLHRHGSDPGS
Method in brief: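 hERG binding; percent inhibition at a test concentration of 10 µM.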

SMILES | IC50 (Dipeptidyl peptidase 8 [1]) [µM] | IC50 (Dipeptidyl peptidase 2) [µM] | IC50 (Prolyl endopeptidase FAP) [µM] | other results
COc1ccc([C@H]2C[C@@H]2NC(=O)CC(C)(C)NCC(=O)N2CCC[C@H]2C#N)cc1OC | > 20 | > 20 | > 20 | –
COc1cccc([C@H]2C[C@@H]2NC(=O)CC(C)(C)NCC(=O)N2C[C@@H](F)C[C@H]2C#N)c1 | > 20 | > 20 | > 20 | clearance [2]: 124 mL/min/kg; Cmax [3]: 898 ng/mL; half-life [4]: 6.8 h; F (Rattus norvegicus [5]): 194%
CC(C)(CC(=O)N[C@H]1C[C@@H]1c1ccc(Cl)cc1)NCC(=O)N1CCC[C@H]1C#N | > 20 | > 20 | > 20 | –
CC(C)(CC(=O)N[C@@H]1C[C@H]1c1cccc(Cl)c1)NCC(=O)N1CCC[C@H]1C#N | > 20 | 17 | > 20 | –
Cc1ncsc1[C@H]1C[C@@H]1NC(=O)CC(C)(C)NCC(=O)N1C[C@@H](F)C[C@H]1C#N | > 20 | > 20 | > 20 | inhibition (Dipeptidyl peptidase 8 [6]): 23%; inhibition in vivo at 10 mg/kg (Rattus norvegicus [7]): 60%; inhibition in vivo at 10 mg/kg (Rattus norvegicus [8]): 30%
CC(C)(CC(=O)N[C@H]1C[C@@H]1c1cccc(OC(F)(F)F)c1)NCC(=O)N1CCC[C@H]1C#N | > 20 | > 20 | > 20 | –
CC(C)(CC(=O)N[C@H]1C[C@@H]1c1ccc(F)c(F)c1)NCC(=O)N1CCC[C@H]1C#N | > 20 | > 20 | > 20 | –
CC(C)(CC(=O)N[C@H]1C[C@@H]1c1cccc(Cl)c1)NCC(=O)N1CCC[C@H]1C#N (stereo in doubt; 22) | > 20 | > 20 | > 20 | –
CC(C)(CC(=O)N[C@H]1C[C@@H]1c1cccnc1)NCC(=O)N1C[C@@H](F)C[C@H]1C#N | > 20 | > 20 | > 20 | inhibition (Dipeptidyl peptidase 8 [6]): 17%
CC(C)(CC(=O)N[C@H]1C[C@@H]1c1cccc(OC(F)(F)F)c1)NCC(=O)N1C[C@@H](F)C[C@H]1C#N | > 20 | > 20 | > 20 | –
CC(C)(CC(=O)N[C@H]1C[C@@H]1c1cccc(F)c1)NCC(=O)N1C[C@@H](F)C[C@H]1C#N | – | > 20 | > 20 | clearance [2]: 55 mL/min/kg; Cmax [3]: 175 ng/mL; half-life [4]: 1.2 h; bioavailability [9]: 29%
CC(C)(CC(=O)N[C@H]1C[C@@H]1c1cccc(Cl)c1)NCC(=O)N1CCC[C@H]1C#N (stereo in doubt; 18k) | > 20 | > 20 | > 20 | –
CC(C)(CC(=O)N[C@H]1C[C@@H]1c1ccccc1)NCC(=O)N1C[C@@H](F)C[C@H]1C#N | > 20 | > 20 | > 20 | –
CC(C)(CC(=O)N[C@H]1C[C@@H]1c1ccccc1)NCC(=O)N1CCC[C@H]1C#N | > 20 | 16 | > 20 | –
CC(C)(CC(=O)N[C@H]1C[C@@H]1c1ccc(Cl)c(Cl)c1)NCC(=O)N1CCC[C@H]1C#N | > 20 | > 20 | > 20 | –
CC(C)(CC(=O)N[C@H]1C[C@@H]1c1cccc(C(F)(F)F)c1)NCC(=O)N1CCC[C@H]1C#N | > 20 | > 20 | > 20 | –
CC(C)(CC(=O)N[C@@H]1C[C@H]1c1cccc(Cl)c1)NCC(=O)N1C[C@@H](F)C[C@H]1C#N | – | 5.2 | > 20 | –
N[C@@H](CC(=O)N1CCn2c(nnc2C(F)(F)F)C1)Cc1cc(F)c(F)cc1F | – | – | – | Activity (Rattus norvegicus [10]): inactive; Activity (Mus musculus): Active
CC(C)(CC(=O)N[C@H]1C[C@@H]1c1cccc(Cl)c1)NCC(=O)N1CC(F)(F)C[C@H]1C#N | – | 0.59 | – | clearance [11]: 189 mL/min/kg; Cmax [12]: 454 ng/mL; half-life [13]: 3.2 h; bioavailability [14]: 53%; inhibition at 10 µM (hERG (KCNH2)): 15%
CC(C)(CC(=O)N[C@H]1C[C@@H]1c1ccc(F)cc1F)NCC(=O)N1CCC[C@H]1C#N | > 20 | > 20 | > 20 | –
COc1ccc([C@H]2C[C@@H]2NC(=O)CC(C)(C)NCC(=O)N2C[C@@H](F)C[C@H]2C#N)cc1 | > 20 | > 20 | > 20 | clearance [11]: 20 mL/min/kg; Cmax [12]: 347 ng/mL; half-life [13]: 5.3 h; bioavailability [14]: 28%
CC(C)(CC(=O)N[C@H]1C[C@@H]1c1ccc(F)cc1)NCC(=O)N1CCC[C@H]1C#N | > 20 | > 20 | > 20 | –
CC(C)(CC(=O)N[C@H]1C[C@@H]1c1cc(F)cc(F)c1)NCC(=O)N1CCC[C@H]1C#N | > 20 | > 20 | > 20 | –
CC(C)(CC(=O)N[C@H]1C[C@@H]1c1cccc(F)c1)NCC(=O)N1CCC[C@H]1C#N | > 20 | > 20 | > 20 | –
CC(C)(CC(=O)N[C@H]1C[C@@H]1c1ccc(C(F)(F)F)cc1)NCC(=O)N1CCC[C@H]1C#N | > 20 | > 20 | > 20 | –
CCOc1cccc([C@H]2C[C@@H]2NC(=O)CC(C)(C)NCC(=O)N2C[C@@H](F)C[C@H]2C#N)c1 | > 20 | > 20 | – | –
